Test results taken from ChEMBL document CHEMBL1146258, “N6-Cycloalkyl-2-substituted adenosine derivatives as selective, high affinity adenosine A1 receptor agonists” (Bioorg Med Chem Lett, 2007).

Tests used:
Adenosine receptor A3 = target: T1, Adenosine receptor A3 (Homo sapiens, UniProt P0DMS8); experiment: Displacement of [125I]ABMECA from adenosine A3 receptor expressed in CHO cells; assay type: cell-based
T1 sequence (P0DMS8 whole entry): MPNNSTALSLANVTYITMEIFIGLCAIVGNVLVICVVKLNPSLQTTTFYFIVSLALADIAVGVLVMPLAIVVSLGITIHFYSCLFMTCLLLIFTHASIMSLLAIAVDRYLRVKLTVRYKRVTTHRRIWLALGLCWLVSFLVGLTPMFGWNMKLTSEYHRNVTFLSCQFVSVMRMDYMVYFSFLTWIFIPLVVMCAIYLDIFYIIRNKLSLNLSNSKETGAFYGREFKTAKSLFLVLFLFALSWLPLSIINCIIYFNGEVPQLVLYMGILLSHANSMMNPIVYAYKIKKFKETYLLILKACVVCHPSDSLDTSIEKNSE

Adenosine receptor A2a = Adenosine receptor A2a (Homo sapiens, UniProt P29274); experiment: Displacement of [3H]ZM-241385 from A2A adenosine A2A receptor expressed in HEK cells; assay type: cell-based, HEK293
Adenosine receptor A2a, sequence (P29274 whole entry): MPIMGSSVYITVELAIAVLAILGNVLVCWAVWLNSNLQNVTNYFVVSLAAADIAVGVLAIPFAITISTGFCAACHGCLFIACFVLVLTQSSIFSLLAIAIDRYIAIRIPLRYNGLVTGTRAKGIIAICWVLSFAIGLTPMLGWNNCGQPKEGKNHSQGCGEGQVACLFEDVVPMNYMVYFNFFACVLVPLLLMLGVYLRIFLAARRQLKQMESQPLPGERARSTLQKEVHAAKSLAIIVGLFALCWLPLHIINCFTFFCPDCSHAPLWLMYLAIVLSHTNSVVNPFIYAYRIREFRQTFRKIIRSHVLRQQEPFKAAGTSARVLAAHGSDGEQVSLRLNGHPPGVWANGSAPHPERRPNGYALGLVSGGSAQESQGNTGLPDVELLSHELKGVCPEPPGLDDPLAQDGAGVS
Method in brief: (§1)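 HEK cells expressing A2A or A2B receptor, [³H]-ZM241385 radioligand, run without GTP; Ki for the high-affinity (coupled) state. 95% confidence limits generally 15% of mean.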

Adenosine receptor A2b = target: T2, Adenosine receptor A2b (Homo sapiens, UniProt P29275); experiment: Displacement of [3H]ZM241385 from adenosine A2B receptor expressed in HEK cells; assay type: cell-based, HEK293; method in brief: as §1
T2 sequence (P29275 whole entry): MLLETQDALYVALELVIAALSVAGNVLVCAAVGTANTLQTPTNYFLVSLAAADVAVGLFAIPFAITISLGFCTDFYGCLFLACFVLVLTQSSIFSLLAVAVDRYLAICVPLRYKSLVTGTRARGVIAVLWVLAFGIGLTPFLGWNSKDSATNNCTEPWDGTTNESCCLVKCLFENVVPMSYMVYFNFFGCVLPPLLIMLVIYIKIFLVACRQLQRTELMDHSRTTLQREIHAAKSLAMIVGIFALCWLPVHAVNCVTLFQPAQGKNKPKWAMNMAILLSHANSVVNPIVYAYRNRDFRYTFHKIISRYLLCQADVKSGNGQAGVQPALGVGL

[1] = target: Adenosine receptors; A1 & A3 (Homo sapiens) (UniProt P30542+P0DMS8); experiment: Selectivity for adenosine A1 receptor over adenosine A3 receptor; assay type: protein assay
Adenosine receptors; A1 & A3 (Homo sapiens), sequence (P30542 whole entry, looked up, one chain of several): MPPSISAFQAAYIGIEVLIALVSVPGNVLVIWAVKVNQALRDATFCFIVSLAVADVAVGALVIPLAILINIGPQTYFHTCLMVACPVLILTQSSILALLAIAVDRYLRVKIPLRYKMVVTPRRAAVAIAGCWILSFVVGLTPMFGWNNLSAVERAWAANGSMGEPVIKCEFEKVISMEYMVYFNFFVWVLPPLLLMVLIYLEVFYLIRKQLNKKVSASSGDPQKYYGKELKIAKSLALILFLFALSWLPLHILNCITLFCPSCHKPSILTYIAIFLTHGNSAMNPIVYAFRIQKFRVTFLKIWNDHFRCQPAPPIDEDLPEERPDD
Method in brief: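 Ratio of A3 Ki-High (CHO-A3 cells, [¹²⁵I]-AB-MECA, no GTP) to A1 Ki-Low (DDT membranes, [³H]-CPX, with GTPγS).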

[2] = target: Adenosine receptors; A1 & A2a (Homo sapiens) (UniProt P30542+P29274); experiment: Selectivity for adenosine A1 receptor over adenosine A2A receptor; assay type: protein assay
[3] = target: Adenosine receptor A1 (Mesocricetus auratus); experiment: Displacement of [3H]CPX from adenosine A1 receptor in DDT membranes
[4] = target: T3, Adenosine receptor A1 (Rattus norvegicus) (UniProt P25099); experiment: Agonist activity at adenosine A1 receptor in rat brain membrane assessed as stimulation of [35S]GTP-gamma-S binding relative to CPA; assay type: functional, cell membranes
T3 sequence (whole entry): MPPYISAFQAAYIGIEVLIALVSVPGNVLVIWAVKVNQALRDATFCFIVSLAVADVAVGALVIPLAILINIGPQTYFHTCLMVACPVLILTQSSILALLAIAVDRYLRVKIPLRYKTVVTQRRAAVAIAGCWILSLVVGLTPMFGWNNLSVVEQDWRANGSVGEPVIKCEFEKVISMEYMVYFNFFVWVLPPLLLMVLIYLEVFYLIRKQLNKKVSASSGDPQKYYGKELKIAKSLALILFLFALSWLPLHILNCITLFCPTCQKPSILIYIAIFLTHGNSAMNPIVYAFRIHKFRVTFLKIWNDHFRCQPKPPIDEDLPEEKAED
Method in brief: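 Rat brain membranes; agonist-induced [³⁵S]GTPγS binding to G protein measured, with maximal stimulation by the full agonist CPA set as 100% and efficacy expressed relative to it.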

Structure (SMILES) | Ki (Adenosine receptor A3) [µM] | Ki (Adenosine receptor A2a) [µM] | Ki (Adenosine receptor A2b) [µM] | Ratio Ki [1] | Ratio Ki [2] | Ki [3] [µM] | Intrinsic activity [4] [%]
CCOC(=O)c1cnn(-c2nc(NC34CCC(CC3)C4)c3ncn([C@@H]4O[C@H](CO)[C@@H](O)[C@H]4O)c3n2)c1 | 0.25 | > 5 | > 6 | 83 |  |  | 
CCOC(=O)c1cnn(-c2nc(NC3CCCC3)c3ncn([C@@H]4O[C@H](CO)[C@@H](O)[C@H]4O)c3n2)c1 | 0.019 | > 5 | > 6 | 21 |  |  | 
CCNC(=O)c1cnn(-c2nc(NC3CCCC3)c3ncn([C@@H]4O[C@H](CO)[C@@H](O)[C@H]4O)c3n2)c1 | 0.02 | > 5 | > 6 | 20 |  |  | 
CNC(=O)c1cnn(-c2nc(NC3CCCC3)c3ncn([C@@H]4O[C@H](CO)[C@@H](O)[C@H]4O)c3n2)c1 | 1.42 | > 5 | > 6 | 710 |  |  | 
NC(=O)c1cnn(-c2nc(NC3CCCC3)c3ncn([C@@H]4O[C@H](CO)[C@@H](O)[C@H]4O)c3n2)c1 | 0.38 | > 5 | > 6 | 633 | > 600 |  | 
OC[C@H]1O[C@@H](n2cnc3c(NC4CCCC4)nc(-n4cccn4)nc32)[C@H](O)[C@@H]1O | 0.105 | > 5 | > 6 | 3 |  |  | 
O=C(O)c1cnn(-c2nc(NC34CCC(CC3)C4)c3ncn([C@@H]4O[C@H](CO)[C@@H](O)[C@H]4O)c3n2)c1 | > 5 | > 5 | > 6 | > 5000 |  |  | 
CCOC(=O)c1cnn(-c2nc(NC3CCCCC3)c3ncn([C@@H]4O[C@H](CO)[C@@H](O)[C@H]4O)c3n2)c1 | 0.03 | > 5 | > 6 | 1 |  |  | 
CCNc1nc(-n2cc(-c3ccc(OC)cc3)cn2)nc2c1ncn2[C@@H]1O[C@H](CO)[C@@H](O)[C@H]1O |  |  |  |  |  | 3.7 | 
O=C(O)c1cnn(-c2nc(NC3CCCC3)c3ncn([C@@H]4O[C@H](CO)[C@@H](O)[C@H]4O)c3n2)c1 | 4.12 | > 5 | > 6 | 468 |  |  | 100
OC[C@H]1O[C@@H](n2cnc3c(NC45CCC(CC4)C5)nc(-n4cccn4)nc32)[C@H](O)[C@@H]1O | 1.27 | > 5 | > 6 | 3180 |  |  | 
CNC(=O)c1cnn(-c2nc(NC3CCCCC3)c3ncn([C@@H]4O[C@H](CO)[C@@H](O)[C@H]4O)c3n2)c1 | 0.158 | > 5 | > 6 | 19 |  |  | 
